According to PMC8791284 (SLAS discovery : advancing life sciences R & D, 2021):

What was measured:
[1] = tested on: CDK9 (Ser2-RNA polymerase II phosphorylation); experiment: Western blot of phospho-Ser2 RNA polymerase II in KRAS^G12D MEFs; assay type: cell-based, mouse; conditions: 6 h, 0.1, 1 and 10 μM
[2] = tested on: KRAS^G12D-expressing MEFs; experiment: ATP-based cell viability assay; parameters: species or system mouse; conditions: Suppl. Fig. S3
How it was run: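 KRAS^G12D- and HRAS^WT-expressing mouse embryonic fibroblasts are dispensed onto plates pre-spotted with test compound from 10 mM stocks. Test compound is used at 5 μM final for the primary screen, or as serial dilutions for dose–response. After 72 h, CellTiter-Glo reagent is added, incubated 15 min, and luminescence is read. Each plate is checked by Z' factor and carries a reference HSP-90 inhibitor dose–response.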

[3] = tested on: BRAF^V600E-expressing MEFs; experiment: Cell proliferation assay, BRAF^V600E MEFs; assay type: cell-based, mouse; conditions: versus other MEF panel lines, Fig. 1E

CC(C)(C)c1cnc(CSc2cnc(NC(=O)C3CCNCC3)s2)o1 [SNS032]
phosphorylation level of Ser2-RNA polymerase II [1]: diminished the Ser2 phosphorylation level in a dose-dependent manner | sensitivity of KRAS^G12D MEFs versus HRAS^WT MEFs in cell viability assay [2]: more sensitive

CC(C)(C)c1nc(-c2cccc(NS(=O)(=O)c3c(F)cccc3F)c2F)c(-c2ccnc(N)n2)s1 [dabrafenib]
specific activity against BRAF^V600E-expressing MEFs [3]: showed specific activity

CCCS(=O)(=O)Nc1ccc(F)c(C(=O)c2c[nH]c3ncc(-c4ccc(Cl)cc4)cc23)c1F [vemurafenib]
specific activity against BRAF^V600E-expressing MEFs [3]: showed specific activity
